The record followed here is the EternaBench riboswitch data.

One may read the apparent Kd as the concentration giving half-maximal binding under the conditions of the assay.

Series [1] relates to MS2 coat protein. Put plainly: apparent Kd, MS2 coat protein; higher = weaker binding; RNA-MaP array. The essentials:
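Designs measured on fewer than 10 clusters were excluded from the data. The rest were RNAs transcribed from sequenced DNA templates on an Illumina sequencing chip and incubated at room temperature, with or without input ligand, with fluorescently labeled MS2 coat protein at 1.5 nM to 3 μM for 0.8–1.5 h at the lowest to 10–20 min at the highest concentrations. Apparent Kd is the median of the per-cluster binding-curve fits.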

The test system of series [2] is MS2 coat protein. The series can be described thus: apparent Kd, MS2 coat protein; higher = weaker binding; RNA-MaP array; FMN 200 µM where present. The settings on record: designed as: OFF switch for flavin mononucleotide. Put shortly:
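Green signal was scaled to red-channel RNA signal and control-cluster median Fmax, and the apparent Kd was taken as the median of filtered per-cluster binding-curve fits. The binding series used SNAP-549-labelled MS2 coat protein from 0.7 or 1.5 nM, doubling to 3 µM, on designs transcribed by stalled E. coli RNA polymerase on Illumina sequencing-chip clusters. Each series ran without and then with constant ligand in 100 mM Tris-HCl pH 7.5, 80 mM KCl, 4 mM MgCl2, BSA, DTT, yeast tRNA and Tween-20.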

Setting [3] is: designed as: OFF switch for theophylline, no ligand.
The mark [4] stands for this setting: ligand present: theophylline, designed as: OFF switch for theophylline.
[5] abbreviates: designed as: OFF switch for flavin mononucleotide, no ligand.
Where [6] appears, read: ligand present: flavin mononucleotide, designed as: OFF switch for flavin mononucleotide.
The mark [7] stands for this setting: designed as: ON switch for flavin mononucleotide, no ligand.
Setting [8] is: ligand present: flavin mononucleotide, designed as: ON switch for flavin mononucleotide.
Setting [9] is: ligand present: flavin mononucleotide.

As for “CUGUUUGUUUGGGUCUGUCAAAAGAACGAUACCAGCCGCAUUAUGGGCCCUUGGCAGCGUAGGACAUGAGGAUCACCCAUGUACG”, the figures for the “apparent Kd” value with MS2 coat protein [1] (setting [3]) and in the series on MS2 coat protein [1] (setting [4]) were 18.7 nM and 35.2 nM, respectively.

As to “GGAAGGACAGUUGAUACCAGUUUCAAAGGCGGUAAUCACUACAUGAGGAUCACCCAUGUCAACCCUUGGCAGCAAUAGACCGUGG”, the results for the “apparent Kd” value with MS2 coat protein [1] (setting [3]) and in the series on MS2 coat protein [1] (setting [4]) were 18.8 nM and 24 nM, respectively.

For “GUCAUGUUAGGAUAUACACGUACCCGCCGACAGCCAGCAAUGUAGAAGGAACAUGAGGAUCACCCAUGUCGUGG”, the “apparent Kd” value with MS2 coat protein [1] (setting [5]) came to 15.2 nM; in the series on MS2 coat protein [1] (setting [6]), 31.5 nM.

As for “CCUUAACAUGAGGAUCACCCAUGUCUGGAUACCAGAUACAGAUAAAUCCCUUGGCAGCCAAAAUAUGAAAGAAAUAAAAUAAGAA”, the “apparent Kd” value worked out at 41.3 nM in the series with MS2 coat protein [1] (designed as: ON switch for theophylline, no ligand) and 48.9 nM in the series on MS2 coat protein [1] (ligand present: theophylline, designed as: ON switch for theophylline).

As for “UACGAGUAAGGAUAUACACUGACCCAAAGAGUACAGAAAAUGUAGAAGGUACAUGAGGAUCACCCAUGUAGGUG”, the “apparent Kd” value came to 85.2 nM with MS2 coat protein [1] (setting [5]) and 94.3 nM with MS2 coat protein [1] (setting [6]).

Take “AAUGACAUGAGGAUCACCCAUGUCCAUCUAAGCUCGGGUCUGCAGGAUAUUCCCGUGGGAUUAGGGAAGAAGGGCAGUGAUUGU”: the “apparent Kd” value in the series on MS2 coat protein [1] (setting [7]) stood at 14 nM; in the series with MS2 coat protein [1] (setting [8]), 7.02 nM.

With “UUAGCACAUGAGGAUCACCCAUGUUAGGAUAUCCGUUAAUAUCAGGCAAGGUCUGAAAGGAGAAGGAACAUGAA”, the “apparent Kd” value with MS2 coat protein [1] (setting [5]) is 35.4 nM; with MS2 coat protein [1] (setting [6]) it was 67.9 nM.

“GUUGGACAUGAGGAUCACCCAUGUGAAUUGUUUUCCACGUACUAGGAUAUCGCGGGACAAACCAUCGAGAAGGAGUCGACCUAA”: the figures for the “apparent Kd” value in the series on MS2 coat protein [1] (setting [5]) and with MS2 coat protein [1] (setting [6]) were 14.4 nM and 12.2 nM, respectively.

With “ACCCAGACAUGAGGAUCACCCAUGUAAAUAGAGUACAUCAGGAGAAGGUUCAAAGGGCCUACCCGAAAGGAUAUCCUCGGCGUA”, the results for the “apparent Kd” value in the series on MS2 coat protein [1] (setting [7]) and with MS2 coat protein [1] (setting [8]) were 30.8 nM and 25.7 nM, respectively.

Turning to “UUACAUACCUUAGGAUAUCAUCGUAGUAGGGCAAUAUAACAUGAGGAUCACCCAUGUCUCGUGCGUGAGAAGGAAGAACGUCAU”, the “apparent Kd” value in the series with MS2 coat protein [1] (setting [7]) was determined as 32.7 nM; with MS2 coat protein [1] (setting [8]) it was 27.8 nM.

For the sequence “GUUGACGAGUCAGGAUAUGAUUAGUGGGAGAAACAGCAACUCACAUGAGGAUCACCCAUGUAUGUUCAGAAGGGACGCCGAUCA”, the figures for the “apparent Kd” value with MS2 coat protein [1] (setting [5]) and in the series with MS2 coat protein [1] (setting [6]) were 63.9 nM and 183 nM, respectively.

With “UUAGGGCGGUAGAAGGAGGAUUACAUGAGGAUCACCCAUGUGGCAGGAGGCGAGGCUCAGUUACCCUAGGAUAUACAUCAGGUU”, the “apparent Kd” value in the series with MS2 coat protein [1] (setting [5]) worked out at 24.9 nM; with MS2 coat protein [1] (setting [6]), 21.5 nM.

Turning to “UUCAGCUCGUCAGGAUAUACGUCACUGCUUCGGCAGUGUGGUAAGAUCACAUGAGGAUCACCCAUGUAGAAGGGACGAGCUGAG”, the “apparent Kd” value came out at 12.3 nM with MS2 coat protein [2] (no ligand) and 312 nM in the series on MS2 coat protein [2] (setting [9]).

For the sequence “UAUAUGUAUGUAGGAUAUGGUAUAUAAAAUAUACCAGAAGGACAUGAGGAUCACCCAUGUAUGAAAUUCCAUAAUAACCGUGUA”, the “apparent Kd” value with MS2 coat protein [2] (no ligand) worked out at 11.3 nM; with MS2 coat protein [2] (setting [9]) it was 11 nM.

As to “UGUCCAUAGCAGAAGGACAUAAAUACAUGACCAAACAUGAGGAUCACCCAUGUAGGAUAUGCUAUGGACUAAGAGCGAAAGCUC”, the figures for the “apparent Kd” value with MS2 coat protein [2] (no ligand) and in the series on MS2 coat protein [2] (setting [9]) were 6.6 nM and 9.31 nM, respectively.

Regarding “GUACUGUAGUGAGGAUAUACGAGUUCGAUAGAACGGCGAUCCAAUUAUACAUGAGGAUCACCCAUGUAGAAGGCACUUCAGUAC”, the “apparent Kd” value in the series with MS2 coat protein [2] (no ligand) worked out at 8.88 nM; in the series on MS2 coat protein [2] (setting [9]), 50 nM.

Turning to “UCUCUUCUGUAGAAGGCCCAACUUGUGAAGAUAACGAUACUAUAGAAGUAGGGAGGAUAUACAUGAGGAUCACCCAUGUAGGAA”, the “apparent Kd” value in the series with MS2 coat protein [2] (no ligand) came out at 8.09 nM; in the series on MS2 coat protein [2] (setting [9]), 15.8 nM.

Take “AGUCGGAGCAGAGGAUAUACAUGAGGAUCACCCAUGUAAUAAAGUGAAGCCUGGAAGCAGGCAAUGUAGAAGGCUGCUCCGACA”: the “apparent Kd” value in the series on MS2 coat protein [2] (no ligand) came to 11.1 nM; in the series on MS2 coat protein [2] (setting [9]), 81.8 nM.

“GGAUGAGAAACUCAUCCAAUUCGAACAUGAGGAUCACCCAUGUAGGAUAUGCUACUCAAAGAGUAGCAGAAGGACAUGUGCCUU”: the “apparent Kd” value with MS2 coat protein [2] (no ligand) was found to be 25 nM; in the series on MS2 coat protein [2] (setting [9]), 189 nM.

In the case of “CCAGCGUGUGUGAGGAUAUGCUGGUCCUUGGAUCAGCAGAAGGCACAUGAGGAUCACCCAUGUGAGUACGUUGG”, the “apparent Kd” value turned out to be 16.9 nM with MS2 coat protein [2] (no ligand) and 59.4 nM with MS2 coat protein [2] (setting [9]).
